MEKK3 PB1 HTS: modulators of MEKK3-MEK5 PB1 binding, primary screen, biochemical, wildtype MEKK3, multiplex bead flow cytometry, Alexa488-MEK5. Mitogen-activated protein kinase kinase kinase 3 (Homo sapiens), Q99759. bead-based flow cytometry, Alexa488-MEK5 binding to MEKK3; actives lie on both sides; 0 = blocked by unlabeled MEK5, 100 = vehicle. binding response (% of control), % at 10 µM. 290,000 compounds, 1.4% hits. AID 1529, 2009;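 active = binding response more than 3 SD above or below the average of its plate-row segment, actives on both sides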;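 note: Alexa488 bead fluorescence after subtracting the streptavidin-only scavenger bead signal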
PREPL inhibitor: PREPL enzyme inhibitors, primary screen, biochemical, fluorescence polarization; Prolyl endopeptidase-like (Homo sapiens), Q4J6C6; recombinant PREPL, fluorescence polarization activity-based probe; inhibition, % at 5.96 µM; 320,000 compounds, 0.68% hits; in the data active = inhibition above about 43%;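 note: 0% = enzyme with DMSO and 100% = wells lacking enzyme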
Apaf1 inhib: inhibitors of human Apaf-1 apoptosome, primary screen, biochemical, DEVD-Rh110 fluorescence, uHTS | Apoptotic protease-activating factor 1 (Homo sapiens), O14727 | inhibition, % at 20 µM | 330,000 compounds, 0.71% hits | reconstituted apoptosome caspase-3 activity; active = inhibition of at least 40% at 20 µM;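 note: plate controls were DMSO wells for no effect and DEVD-CHO caspase inhibitor wells for full effect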
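Material: reconstituted apoptosome with Apaf-1, cytochrome c, caspase-9, procaspase-3, dATP / Buffer or medium: pH 7.5 Hepes buffer with CHAPS, BSA, DTT / Also added: cytochrome c with DEVD-Rh110 / Schedule: compound with Apaf-1, dATP, procaspase-3 30 min, then 50 min reaction, room temperature / Technique: rhodamine 110 fluorescence at Ex 480/Em 540 nm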
UBC13 polyUb: UBC13 polyubiquitin chain formation inhibitors, primary screen, biochemical, TR-FRET, uHTS; inhibition, % at 20 µM; 330,000 compounds, 0.47% hits; AID 485273, 2010; in the data active = inhibition above about 45%, passing the limit was not always enough
MEKK2 WT-MEK5: modulators of MEK5 binding to wildtype MEKK2, primary screen, biochemical, multiplex bead flow cytometry, Alexa488-MEK5; Mitogen-activated protein kinase kinase kinase 2 (Homo sapiens), Q9Y2U5; Alexa488-MEK5 binding to MEKK2 WT; actives lie on both sides; binding response (% of control), % at 10 µM; 290,000 compounds, 1.1% hits; AID 1531, 2009; in the data active = binding response below about 67% or above about 130%
MEKK2 mut-MEK5: MEK5 binding signal on mutant MEKK2 PB1, primary screen, biochemical, multiplex bead flow cytometry, Alexa488-MEK5; 290,000 compounds, 0.35% hits; Alexa488-MEK5 binding to MEKK2 mutant; AID 1530, 2009; percent response, % at 10 µM; in the data active = percent response above about 24%, passing the limit was not always enough
MEKK2wt confirm: modulators of MEK5 binding to wildtype MEKK2, confirmation, biochemical, single concentration, multiplex bead flow cytometry | shares compounds with MEKK3 PB1 HTS | Alexa488-MEK5 binding to MEKK2 WT; actives lie on both sides | binding response (% of control), % at 10 µM | 5,900 compounds, 2.4% hits | AID 1892, 2009; in the data active = binding response below about 16% or above about 210%; inactive = in between
MEKK2mut confirm: mutant MEKK2 PB1-MEK5 binding signal retest – biochemical, single concentration, multiplex bead flow cytometry, confirmation. shares compounds with MEKK3 PB1 HTS. percent response, % at 10 µM. Alexa488-MEK5 binding to MEKK2 mutant. 5,900 compounds, 2% hits; in the data active = percent response mostly above about 71%, no sharp cut-off; inactive = mostly below about 38%;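 note: higher means compound restores mutant binding toward wildtype level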
MEKK3 confirm: MEKK3 wild-type PB1 binding to MEK5, inhibitors, confirmation, biochemical, bead multiplex flow cytometry, single concentration, wildtype; binding response (% of control), % at 10 µM; shares compounds with MEKK3 PB1 HTS; Alexa488-MEK5 binding to MEKK3; hits give low values; 5,900 compounds, 1.8% hits; AID 1894, 2009;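 active = binding response below 72% of control, or above a set upper limit, though filed actives all read lower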;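 note: 100% = DMSO only wells and 0% = binding blocked by excess unlabeled MEK5; lower values mean stronger disruption of MEK5 binding to MEKK3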
* = called active by the depositor; [ ] = dose if it differs, or a comment. Hits are enriched below; roughly 3.1% of the tested compounds scored in any of these assays.

`COc1cc(CNCCCN2CCOCC2)cc(Br)c1OCc1ccc(Cl)cc1` gave MEKK3 PB1 HTS 105, PREPL inhibitor 14, Apaf1 inhib 12, UBC13 polyUb 28, MEKK2 WT-MEK5 158*, MEKK2 mut-MEK5 30, MEKK2wt confirm 175, MEKK2mut confirm 32 and MEKK3 confirm 103.
Screening O=C(CSc1ccc(-c2ccco2)nn1)NCc1ccccc1Cl returned MEKK3 PB1 HTS 135*, PREPL inhibitor 5, Apaf1 inhib -10, UBC13 polyUb 6, MEKK2 WT-MEK5 109, MEKK2 mut-MEK5 1, MEKK2wt confirm 103, MEKK2mut confirm 1 and MEKK3 confirm 102.
Screening O=C1C2C3C=CC(C3)C2C(=O)N1c1ccc2ccccc2c1 (centres undefined) returned MEKK3 PB1 HTS 114, PREPL inhibitor 12, Apaf1 inhib -3, UBC13 polyUb -3, MEKK2 WT-MEK5 116, MEKK2 mut-MEK5 26*, MEKK2wt confirm 99, MEKK2mut confirm -4 and MEKK3 confirm 99.
Cn1c(N2CCCC2)nc2c1c(=O)n(Cc1ccc(F)cc1)c(=O)n2C was read as MEKK3 PB1 HTS 100, PREPL inhibitor 7, Apaf1 inhib -1, UBC13 polyUb -1, MEKK2 WT-MEK5 106 and MEKK2 mut-MEK5 1.
Screening O=C1COc2ccc(C(=O)CSc3nnc(Cc4cccs4)n3-c3ccc(Cl)cc3)cc2N1 returned MEKK3 PB1 HTS 55*[inhibitor], PREPL inhibitor 6, Apaf1 inhib 15, UBC13 polyUb -4, MEKK2 WT-MEK5 65, MEKK2 mut-MEK5 -24, MEKK2wt confirm 101, MEKK2mut confirm 4 and MEKK3 confirm 108.
Screening COc1ccc(C)cc1Nc1n[n+](-c2ccccc2)c(-c2cc(OC)c(OC)cc2Br)s1 returned MEKK3 PB1 HTS 103, PREPL inhibitor 5, Apaf1 inhib 17, UBC13 polyUb 38, MEKK2 WT-MEK5 134*, MEKK2 mut-MEK5 26*, MEKK2wt confirm 154, MEKK2mut confirm 40 and MEKK3 confirm 109.
For CCCNC(=S)N1CCC(NC(=O)c2ccc(C)cc2)CC1 the results were MEKK3 PB1 HTS 104, PREPL inhibitor -5, Apaf1 inhib -2, UBC13 polyUb 1, MEKK2 WT-MEK5 107 and MEKK2 mut-MEK5 11.
For O=C(Cc1coc(-c2ccc(F)cc2)n1)Nc1ccccc1 the results were MEKK3 PB1 HTS 2.0*[inhibitor], PREPL inhibitor -14, Apaf1 inhib 3, UBC13 polyUb 10, MEKK2 WT-MEK5 2.0*[inhibitor], MEKK2 mut-MEK5 -46, MEKK2wt confirm 110, MEKK2mut confirm 2 and MEKK3 confirm 107.
O=C(CN1C2=NCCN2c2ccccc21)c1ccc(Br)s1 was read as MEKK3 PB1 HTS 142*, PREPL inhibitor 12, Apaf1 inhib -13, UBC13 polyUb 10, MEKK2 WT-MEK5 105, MEKK2 mut-MEK5 0, MEKK2wt confirm 99, MEKK2mut confirm 0 and MEKK3 confirm 95.

Source: PubChem BioAssay (several laboratories)
